Laboratory results: ChEMBL document CHEMBL1811770, “Synthesis and structural investigation of some pyrimido[5,4-c]quinolin-4(3H)-one derivatives with a long-chain arylpiperazine moiety as potent 5-HT(1A/2A) and 5-HT(7) receptor ligands” (Eur J Med Chem, 2011)

molecular target: 5-hydroxytryptamine receptor 2A (Rattus norvegicus) (UniProt P14842); assay: Displacement of [3H]ketanserin from 5HT2A receptor in rat cortex membrane at 10^-6 M by radioligand binding assay; assay type: cell membranes; conditions: not given
Sequence (P14842 whole entry): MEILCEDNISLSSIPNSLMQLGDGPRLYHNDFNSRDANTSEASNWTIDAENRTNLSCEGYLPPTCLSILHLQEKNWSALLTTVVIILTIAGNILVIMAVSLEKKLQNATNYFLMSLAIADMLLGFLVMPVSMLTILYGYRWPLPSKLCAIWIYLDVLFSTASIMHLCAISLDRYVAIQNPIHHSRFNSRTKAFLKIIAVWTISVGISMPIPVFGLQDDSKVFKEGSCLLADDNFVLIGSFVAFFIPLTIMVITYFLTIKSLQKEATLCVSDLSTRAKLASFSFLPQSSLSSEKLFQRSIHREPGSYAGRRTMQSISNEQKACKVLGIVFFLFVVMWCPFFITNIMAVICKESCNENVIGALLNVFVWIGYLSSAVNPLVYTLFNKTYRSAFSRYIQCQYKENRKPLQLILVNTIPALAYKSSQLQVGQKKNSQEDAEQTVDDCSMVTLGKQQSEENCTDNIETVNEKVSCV
Procedure, shortened: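 Single-point screen at 1 µM, reported as % inhibition of [3H]-ketanserin (88.0 Ci/mmol) binding. Non-specific binding was defined with 1 µM methysergide. Compounds inhibiting at least 85% went on to full competition.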

inhibition	SMILES
82%	Cc1ccccc1N1CCN(CCCCn2cnc3c(cnc4ccccc43)c2=O)CC1
79%	O=c1c2cnc3ccccc3c2ncn1CCCCN1CCN(c2ccc(Cl)cc2)CC1
28%	Cc1ccc2ncc3c(=O)n(CCCN4CCN(c5ccccc5)CC4)cnc3c2c1
34%	Cc1ccccc1N1CCN(CCn2cnc3c(cnc4ccccc43)c2=O)CC1
4%	O=c1c2cnc3ccccc3c2ncn1CCN1CCN(c2ccc(Cl)cc2)CC1
26%	O=c1c2cnc3ccccc3c2ncn1CCN1CCN(c2ccccc2)CC1
36%	COc1ccccc1N1CCN(CCn2cnc3c(cnc4ccccc43)c2=O)CC1
8%	Cc1ccc2ncc3c(=O)n(CCN4CCN(c5cccc(C(F)(F)F)c5)CC4)cnc3c2c1
44%	Cc1ccc2ncc3c(=O)n(CCCN4CCN(c5cccc(Cl)c5)CC4)cnc3c2c1
18%	COc1ccccc1N1CCN(CCCn2cnc3c(cnc4cc(C)ccc43)c2=O)CC1
39%	Cc1ccc2ncc3c(=O)n(CCCN4CCN(c5ccc(F)cc5)CC4)cnc3c2c1
11%	COc1cccc(N2CCN(CCn3cnc4c(cnc5ccccc54)c3=O)CC2)c1
34%	Cc1ccc2ncc3c(=O)n(CCCCN4CCN(c5ccccc5F)CC4)cnc3c2c1
29%	O=c1c2cnc3ccccc3c2ncn1CCN1CCN(c2ccc(-c3ncccn3)cc2)CC1
32%	Cc1ccccc1N1CCN(CCCn2cnc3c(cnc4ccccc43)c2=O)CC1
28%	COc1ccc(N2CCN(CCn3cnc4c(cnc5ccccc54)c3=O)CC2)cc1
36%	O=c1c2cnc3ccccc3c2ncn1CCN1CCN(c2cccc(C(F)(F)F)c2)CC1
57%	Cc1ccc2c(c1)ncc1c(=O)n(CCCCN3CCN(c4ccc(F)cc4)CC3)cnc12
84%	O=c1c2cnc3ccccc3c2ncn1CCCCN1CCN(c2cccc(Cl)c2)CC1
45%	Cc1ccc2c(c1)ncc1c(=O)n(CCCN3CCN(c4ccc(F)cc4)CC3)cnc12
19%	COc1ccccc1N1CCN(CCn2cnc3c(cnc4cc(C)ccc43)c2=O)CC1
4%	COc1ccc(N2CCN(CCn3cnc4c(cnc5ccc(C)cc54)c3=O)CC2)cc1
76%	COc1cccc(N2CCN(CCCCn3cnc4c(cnc5ccccc54)c3=O)CC2)c1
67%	O=c1c2cnc3ccccc3c2ncn1CCCN1CCN(c2ccc(Cl)cc2)CC1
62%	Cc1ccc2c(c1)ncc1c(=O)n(CCCCN3CCN(c4cccc(Cl)c4)CC3)cnc12
57%	Cc1ccc2ncc3c(=O)n(CCCCN4CCN(c5cccc(Cl)c5)CC4)cnc3c2c1
11%	COc1ccccc1N1CCN(CCn2cnc3c(cnc4ccc(C)cc43)c2=O)CC1
8%	Cc1ccc2c(c1)ncc1c(=O)n(CCN3CCN(c4cccc(C(F)(F)F)c4)CC3)cnc12

molecular target: T1, 5-hydroxytryptamine receptor 1A (Rattus norvegicus, UniProt P19327); assay: Displacement of [3H]8-OH-DPAT from 5HT1A receptor in rat hippocampal membrane by radioligand binding assay; assay type: cell membranes, Hippocampus; conditions: not given
T1 sequence (P19327 whole entry): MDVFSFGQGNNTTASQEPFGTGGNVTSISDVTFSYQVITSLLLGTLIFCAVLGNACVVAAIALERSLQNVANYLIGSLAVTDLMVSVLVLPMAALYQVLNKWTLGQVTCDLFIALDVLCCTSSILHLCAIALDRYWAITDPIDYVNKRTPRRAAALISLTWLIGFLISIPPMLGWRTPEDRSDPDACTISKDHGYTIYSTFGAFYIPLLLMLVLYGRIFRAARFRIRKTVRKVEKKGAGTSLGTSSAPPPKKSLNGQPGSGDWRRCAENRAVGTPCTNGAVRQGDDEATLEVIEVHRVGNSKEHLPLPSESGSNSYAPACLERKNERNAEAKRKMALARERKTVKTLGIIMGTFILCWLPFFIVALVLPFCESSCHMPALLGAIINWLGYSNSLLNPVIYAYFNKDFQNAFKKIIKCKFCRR
Procedure, shortened: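 Rat hippocampal membranes were incubated with [3H]-8-OH-DPAT (170 Ci/mmol), with 10 µM 5-HT for non-specific binding. Competition used 7–9 test concentrations, each in triplicate, to give Ki. Values are means of three experiments run in triplicate.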

Ki	SMILES
52 nM	Cc1ccccc1N1CCN(CCCCn2cnc3c(cnc4ccccc43)c2=O)CC1
128 nM	Cc1ccc2ncc3c(=O)n(CCCN4CCN(c5ccccc5)CC4)cnc3c2c1
514 nM	Cc1ccccc1N1CCN(CCn2cnc3c(cnc4ccccc43)c2=O)CC1
42 nM	COc1ccccc1N1CCN(CCn2cnc3c(cnc4ccccc43)c2=O)CC1
31 nM	COc1ccccc1N1CCN(CCCn2cnc3c(cnc4cc(C)ccc43)c2=O)CC1
97 nM	Cc1ccc2ncc3c(=O)n(CCCCN4CCN(c5ccccc5F)CC4)cnc3c2c1
160 nM	O=c1c2cnc3ccccc3c2ncn1CCN1CCN(c2cccc(C(F)(F)F)c2)CC1
34 nM	O=c1c2cnc3ccccc3c2ncn1CCCCN1CCN(c2cccc(Cl)c2)CC1
14 nM	COc1ccccc1N1CCN(CCn2cnc3c(cnc4cc(C)ccc43)c2=O)CC1
31 nM	COc1cccc(N2CCN(CCCCn3cnc4c(cnc5ccccc54)c3=O)CC2)c1
172 nM	Cc1ccc2c(c1)ncc1c(=O)n(CCCCN3CCN(c4cccc(Cl)c4)CC3)cnc12
67 nM	Cc1ccc2ncc3c(=O)n(CCCCN4CCN(c5cccc(Cl)c5)CC4)cnc3c2c1
82 nM	COc1ccccc1N1CCN(CCn2cnc3c(cnc4ccc(C)cc43)c2=O)CC1
241 nM	Cc1ccc2c(c1)ncc1c(=O)n(CCN3CCN(c4cccc(C(F)(F)F)c4)CC3)cnc12

molecular target: 5-hydroxytryptamine receptor 7 (Homo sapiens, UniProt P34969); assay: Displacement of [3H]-5-CT from human 5-HT7b receptor expressed in HEK293 cells by radioligand binding assay; assay type: cell-based; conditions: not given
Sequence (P34969 whole entry): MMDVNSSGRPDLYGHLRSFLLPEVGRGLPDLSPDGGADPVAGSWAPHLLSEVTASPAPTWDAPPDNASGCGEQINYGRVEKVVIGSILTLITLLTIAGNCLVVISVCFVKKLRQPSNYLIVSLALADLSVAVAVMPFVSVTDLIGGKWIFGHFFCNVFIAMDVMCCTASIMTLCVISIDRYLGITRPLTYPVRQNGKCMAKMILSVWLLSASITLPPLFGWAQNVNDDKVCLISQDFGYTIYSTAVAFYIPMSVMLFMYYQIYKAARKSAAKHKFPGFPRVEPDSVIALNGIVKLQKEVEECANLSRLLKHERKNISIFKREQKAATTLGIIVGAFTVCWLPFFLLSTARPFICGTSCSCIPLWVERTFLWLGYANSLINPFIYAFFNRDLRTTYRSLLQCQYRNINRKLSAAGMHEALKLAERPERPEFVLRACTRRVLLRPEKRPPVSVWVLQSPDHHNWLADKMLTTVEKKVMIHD
Procedure, shortened: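 Membranes from HEK-293 cells stably expressing human 5-HT7b receptor, with [3H]-5-CT (93.0 Ci/mmol) as radioligand. Full competition used 7–9 concentrations of test compound, each run in triplicate. Ki was derived from the inhibition.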

Ki	SMILES
296 nM	Cc1ccccc1N1CCN(CCCCn2cnc3c(cnc4ccccc43)c2=O)CC1
328 nM	O=c1c2cnc3ccccc3c2ncn1CCCCN1CCN(c2ccc(Cl)cc2)CC1
184 nM	O=c1c2cnc3ccccc3c2ncn1CCCCN1CCN(c2cccc(Cl)c2)CC1
484 nM	COc1cccc(N2CCN(CCCCn3cnc4c(cnc5ccccc54)c3=O)CC2)c1

molecular target: T2, 5-hydroxytryptamine receptor 1A (Rattus norvegicus) (UniProt P19327); assay: Displacement of [3H]8-OH-DPAT from 5HT1A receptor in rat hippocampal membrane at 10^-6 M by radioligand binding assay; assay type: cell membranes; conditions: Hippocampus
T2 sequence (whole entry): T1 sequence (P19327 whole entry)
Procedure, shortened: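 Single-point screen at 1 µM on rat hippocampal membranes, reported as % inhibition of [3H]-8-OH-DPAT (170 Ci/mmol) binding. Non-specific binding was defined with 10 µM 5-HT. Compounds inhibiting at least 85% went on to full competition.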

inhibition	SMILES
96%	Cc1ccccc1N1CCN(CCCCn2cnc3c(cnc4ccccc43)c2=O)CC1
54%	O=c1c2cnc3ccccc3c2ncn1CCCCN1CCN(c2ccc(Cl)cc2)CC1
86%	Cc1ccc2ncc3c(=O)n(CCCN4CCN(c5ccccc5)CC4)cnc3c2c1
84%	Cc1ccccc1N1CCN(CCn2cnc3c(cnc4ccccc43)c2=O)CC1
11%	O=c1c2cnc3ccccc3c2ncn1CCN1CCN(c2ccc(Cl)cc2)CC1
66%	O=c1c2cnc3ccccc3c2ncn1CCN1CCN(c2ccccc2)CC1
93%	COc1ccccc1N1CCN(CCn2cnc3c(cnc4ccccc43)c2=O)CC1
82%	Cc1ccc2ncc3c(=O)n(CCN4CCN(c5cccc(C(F)(F)F)c5)CC4)cnc3c2c1
77%	Cc1ccc2ncc3c(=O)n(CCCN4CCN(c5cccc(Cl)c5)CC4)cnc3c2c1
92%	COc1ccccc1N1CCN(CCCn2cnc3c(cnc4cc(C)ccc43)c2=O)CC1
67%	Cc1ccc2ncc3c(=O)n(CCCN4CCN(c5ccc(F)cc5)CC4)cnc3c2c1
82%	COc1cccc(N2CCN(CCn3cnc4c(cnc5ccccc54)c3=O)CC2)c1
94%	Cc1ccc2ncc3c(=O)n(CCCCN4CCN(c5ccccc5F)CC4)cnc3c2c1
10%	O=c1c2cnc3ccccc3c2ncn1CCN1CCN(c2ccc(-c3ncccn3)cc2)CC1
81%	Cc1ccccc1N1CCN(CCCn2cnc3c(cnc4ccccc43)c2=O)CC1
6%	COc1ccc(N2CCN(CCn3cnc4c(cnc5ccccc54)c3=O)CC2)cc1
89%	O=c1c2cnc3ccccc3c2ncn1CCN1CCN(c2cccc(C(F)(F)F)c2)CC1
60%	Cc1ccc2c(c1)ncc1c(=O)n(CCCCN3CCN(c4ccc(F)cc4)CC3)cnc12
96%	O=c1c2cnc3ccccc3c2ncn1CCCCN1CCN(c2cccc(Cl)c2)CC1
68%	Cc1ccc2c(c1)ncc1c(=O)n(CCCN3CCN(c4ccc(F)cc4)CC3)cnc12
96%	COc1ccccc1N1CCN(CCn2cnc3c(cnc4cc(C)ccc43)c2=O)CC1
5%	COc1ccc(N2CCN(CCn3cnc4c(cnc5ccc(C)cc54)c3=O)CC2)cc1
90%	COc1cccc(N2CCN(CCCCn3cnc4c(cnc5ccccc54)c3=O)CC2)c1
42%	O=c1c2cnc3ccccc3c2ncn1CCCN1CCN(c2ccc(Cl)cc2)CC1
85%	Cc1ccc2c(c1)ncc1c(=O)n(CCCCN3CCN(c4cccc(Cl)c4)CC3)cnc12
91%	Cc1ccc2ncc3c(=O)n(CCCCN4CCN(c5cccc(Cl)c5)CC4)cnc3c2c1
88%	COc1ccccc1N1CCN(CCn2cnc3c(cnc4ccc(C)cc43)c2=O)CC1
88%	Cc1ccc2c(c1)ncc1c(=O)n(CCN3CCN(c4cccc(C(F)(F)F)c4)CC3)cnc12
